This note sets out measurements from ChEMBL document CHEMBL1667754, “Synthesis and biological activity of pyrazolothienotetrahydroisoquinoline and [1,2,4]triazolo[3,4-a]thienotetrahydroisoquinoline derivatives” (2011).

For assay [1], the system named is Geotrichum candidum. The experiment in a line: Antifungal activity against Geotrichum candidum at 2% by disc diffusion assay. (Agar diffusion results depend on both activity and mobility in agar.)
In assay [2] the test system is Fusarium oxysporum. Nature of the assay: Antifungal activity against Fusarium oxysporum at 2% by disc diffusion assay.
Assay [3] deals with Scopulariopsis brevicaulis. Nature of the assay: Antifungal activity against Scopulariopsis brevicaulis at 2% by disc diffusion assay.
Assay [4] concerns Trichophyton rubrum. The experiment in a line: Antifungal activity against Trichophyton rubrum at 50 uL/well by well diffusion assay. It counts as functional. In outline: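 Agar discs (10 mm) carrying spores and hyphae were shaken in sterile distilled water. 1 mL of the spore suspension was plated and mixed with 15 mL molten SDA, then left to set. Compounds were at 2% in DMSO, applied per Bauer's diffusion method. The read-out was the inhibition zone (mm).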

For assay [5], the system named is Staphylococcus aureus. Nature of the assay: Antibacterial activity against Staphylococcus aureus at 200 ug/disc by disc diffusion assay.
Assay [6] deals with Aspergillus niger. The experiment in a line: Antifungal activity against Aspergillus niger at 2% by disc diffusion assay.
In assay [7] the test system is Escherichia coli. Nature of the assay: Antibacterial activity against Escherichia coli at 50 uL/well by well diffusion assay. The assay is classed as functional. The gist of the method: (§1)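 Bauer-type diffusion assay. Test compounds were at 2% in DMSO. The read-out was the diameter (mm) of the inhibition zone, with chloramphenicol as the reference agent.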
Assay [8] relates to Candida albicans. The experiment in a line: Antifungal activity against Candida albicans at 200 ug/disc by disc diffusion assay.
The test system of assay [9] is Aspergillus flavus. Nature of the assay: Antifungal activity against Aspergillus flavus at 2% by disc diffusion assay.
The test system of assay [10] is Pseudomonas aeruginosa. Nature of the assay: Antibacterial activity against Pseudomonas aeruginosa at 200 ug/disc by disc diffusion assay.
For assay [11], the system named is Bacillus cereus. Nature of the assay: Antibacterial activity against Bacillus cereus at 200 ug/disc by disc diffusion assay.
Assay [12] deals with Serratia marcescens. Nature of the assay: Antibacterial activity against Serratia marcescens at 200 ug/disc by disc diffusion assay.
The test system of assay [13] is Micrococcus luteus. The experiment in a line: Antibacterial activity against Micrococcus luteus at 50 uL/well by well diffusion assay. It counts as functional. The gist of the method: as §1

`CC(=O)CSc1nc(NN)c2c(c1C#N)CCCC2`: the “diameter of the inhibition zone (DIZ)” value is listed as 12 mm in assay [1]; 0 mm in assay [2]; 0 mm in assay [3]; 20 mm in [4]; 0 mm in assay [5]; 0 mm in assay [6]. The “diameter of the inhibition zone (DIZ)” value in [7] came out at 12 mm; in [8], 11 mm; in assay [9], 0 mm; in assay [10], 0 mm; in [11], 11 mm; in assay [12], 8 mm. Moreover, in assay [13], the “diameter of the inhibition zone (DIZ)” value is 0 mm.

`CC(=O)c1sc2c(c1N)c1c(c3nncn32)CCCC1`: the “diameter of the inhibition zone (DIZ)” value in assay [1], in assay [2], in [3], in assay [4], in assay [5] and in [6] was 0 mm in each case. The “diameter of the inhibition zone (DIZ)” value in assay [7], in [8], in assay [9], in assay [10], in [11] and in assay [12] was 0 mm in each case. The “diameter of the inhibition zone (DIZ)” value in assay [13] amounted to 0 mm.

For `CCOC(=O)CSc1nc(NN)c2c(c1C#N)CCCC2`, the “diameter of the inhibition zone (DIZ)” value turned out to be 0 mm in assay [1]; 0 mm in [2]; 0 mm in assay [3]; 0 mm in assay [4]; 8 mm in assay [5]; 0 mm in assay [6]. Further, the “diameter of the inhibition zone (DIZ)” value was determined as 0 mm in assay [7]; 0 mm in assay [8]; 0 mm in assay [9]; 0 mm in [10]; 8 mm in assay [11]; 0 mm in assay [12]. Besides, the “diameter of the inhibition zone (DIZ)” value in [13] came to 0 mm.

For `N#Cc1c(SCC(N)=O)nc(NN)c2c1CCCC2`, the “diameter of the inhibition zone (DIZ)” value turned out to be 10 mm in [1]; 10 mm in assay [2]; 0 mm in assay [3]; 0 mm in assay [4]; 0 mm in [5]; 0 mm in assay [6]. The “diameter of the inhibition zone (DIZ)” value is listed as 11 mm in [7]; 0 mm in assay [8]; 0 mm in assay [9]; 0 mm in assay [10]; 0 mm in assay [11]; 8 mm in [12]. In [13], the “diameter of the inhibition zone (DIZ)” value came out at 0 mm.

In the case of `N#Cc1c2c(c(-n3[nH]c(=O)cc3N)[nH]c1=S)CCCC2`, the “diameter of the inhibition zone (DIZ)” value in [1] was 8 mm; in assay [2], 0 mm; in [3], 0 mm; in assay [4], 0 mm; in [5], 0 mm; in assay [6], 0 mm. Further, the “diameter of the inhibition zone (DIZ)” value in assay [7] was found to be 0 mm; in [8], 0 mm; in assay [9], 0 mm; in [10] it was 0 mm; in assay [11], 9 mm; in assay [12], 0 mm. For the same compound, in [13], the “diameter of the inhibition zone (DIZ)” value worked out at 10 mm.

As to `N#Cc1c2c(c(N3N=C(c4ccccc4)CC3=O)[nH]c1=S)CCCC2`, the “diameter of the inhibition zone (DIZ)” value was found to be 0 mm in [1]; 0 mm in [2]; 0 mm in assay [3]; 14 mm in assay [4]; 0 mm in assay [5]; 0 mm in assay [6]. Further, the “diameter of the inhibition zone (DIZ)” value in assay [7] stood at 13 mm; in [8], 0 mm; in assay [9] it was 0 mm; in assay [10], 0 mm; in assay [11], 0 mm; in assay [12], 0 mm. Further, in assay [13], the “diameter of the inhibition zone (DIZ)” value is 0 mm.

On to `N#Cc1c2c(c3[nH]ncn3c1=S)CCCC2`, for which the “diameter of the inhibition zone (DIZ)” value is given as 0 mm in assay [1]; 0 mm in [2]; 0 mm in [3]; 0 mm in assay [4]; 8 mm in assay [5]; 0 mm in assay [6]. The “diameter of the inhibition zone (DIZ)” value came out at 10 mm in [7]; 10 mm in assay [8]; 0 mm in [9]; 0 mm in assay [10]; 15 mm in [11]; 10 mm in [12]. In assay [13], the “diameter of the inhibition zone (DIZ)” value amounted to 12 mm.

As to `Clc1ccccc1C(c1ccccc1)(c1ccccc1)n1ccnc1` [CLOTRIMAZOLE], the “diameter of the inhibition zone (DIZ)” value in [1] was 26 mm; in [2], 25 mm; in [3], 27 mm; in assay [4], 40 mm; in [6], 25 mm; in [8], 27 mm. For the same compound, the “diameter of the inhibition zone (DIZ)” value in assay [9] was determined as 26 mm.

Turning to `N#Cc1c(SCC(=O)c2ccccc2)nc(NN)c2c1CCCC2`, the “diameter of the inhibition zone (DIZ)” value in assay [1] was determined as 12 mm; in assay [2] it was 0 mm; in assay [3], 0 mm; in assay [4], 12 mm; in assay [5], 10 mm; in assay [6] it was 0 mm. Besides, the “diameter of the inhibition zone (DIZ)” value in [7], in assay [8], in assay [9], in assay [10], in assay [11] and in assay [12] was 0 mm each time. Moreover, the “diameter of the inhibition zone (DIZ)” value in assay [13] came to 0 mm.

Consider `CCOC(=O)CSc1c(C#N)c2c(c3nncn13)CCCC2`, for which the “diameter of the inhibition zone (DIZ)” value in assay [1], in assay [2], in [3], in [4], in assay [5] and in assay [6] was 0 mm each time. For the same compound, the “diameter of the inhibition zone (DIZ)” value in assay [7] amounted to 0 mm; in [8], 0 mm; in assay [9], 0 mm; in assay [10], 0 mm; in assay [11], 11 mm; in assay [12], 0 mm. Besides, in [13], the “diameter of the inhibition zone (DIZ)” value was 10 mm.

On to `N#Cc1c2c(c3nncn3c1SCC(=O)c1ccccc1)CCCC2`, for which the “diameter of the inhibition zone (DIZ)” value in assay [1] is reported as 8 mm; in assay [2] it was 11 mm; in [3] it was 10 mm; in assay [4], 0 mm; in assay [5] it was 0 mm; in assay [6], 16 mm. Also, the “diameter of the inhibition zone (DIZ)” value came to 10 mm in [7]; 11 mm in assay [8]; 20 mm in assay [9]; 0 mm in assay [10]; 14 mm in assay [11]; 0 mm in assay [12]. Besides, the “diameter of the inhibition zone (DIZ)” value in assay [13] is 14 mm.

Regarding `O=C(N[C@H](CO)[C@H](O)c1ccc([N+](=O)[O-])cc1)C(Cl)Cl` [CHLORAMPHENICOL], the “diameter of the inhibition zone (DIZ)” value in assay [5] worked out at 20 mm; in assay [7] it was 34 mm; in assay [10] it was 17 mm; in assay [11] it was 30 mm; in assay [12], 40 mm; in assay [13] it was 18 mm.
